A selection: hits, their analogues and other compounds. The true share with any hit is near 5.1%.
E coli WT exp – growth inhibitors of wild-type E. coli, primary screen, strain BW25113, expanded library, OD600 | 0.15% of 98,000 active | OD600 absorbance | growth inhibition, % at 100 µM;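 active = growth inhibition above about 50% at one test dose, limit read from the data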;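 also: growth measured after 20 h incubation at 37 °C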
M1 ag – M1 muscarinic receptor agonists, primary screen, CHO-M1 cells, Fluo-4 calcium, agonist mode. Muscarinic acetylcholine receptor M1. B-score at 10 µM. Fluo-4 calcium fluorescence; stronger effect = higher value. 3% of 64,000 active;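 active = fluorescence rise, raw or as B-score row- and column-corrected plate score, outside the 99.7% band of its plate's samples, either direction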
Hsp90 inh – tumor Hsp90 inhibitors, primary screen, cell lysate, fluorescence polarization, NCI-N417 lysate. Heat shock protein HSP 90-alpha (Homo sapiens), P07900. Cy3B-geldanamycin FP displacement. inhibition, % at 30 µM. 0.35% of 64,000 active;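 active = inhibition above 50%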;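 also: 0% = tracer plus lysate wells and 100% = tracer alone without lysate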
Ecoli tolC – growth inhibitors of E. coli tolC mutant, primary screen, strain BW25113 ΔtolC::kan, 384-well; OD615; growth inhibition, % at 10 µM (by protocol); 2.2% of 65,000 active; AID 573, 2007;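 active = growth inhibition at or above a cutoff equal to the mean over every tested compound plus 3 SD, cut at about 60% in these data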;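 also: growth measured after 20 h incubation at 37 °C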
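Test system: E. coli BW25113 ΔtolC::kan bacteria | Medium: Kanamycin-containing LB broth (50 µg/mL) | Dosing: One dose of 10 µM final | Times: 20 h incubation with compound, 37 °C | Detection: Optical density read at 615 nm | Read-out basis: Percent growth inhibition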
M1 antagonist – antagonists of rat M1 muscarinic receptor; B-score at 10 µM; 3.4% of 64,000 active; CHO-M1 cells, Fluo-4 calcium, ACh EC80 antagonist mode; stronger effect = lower value;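 active = calcium fluorescence response, raw or row-and-column corrected B-score, differing from the plate sample mean either way at a set confidence level, mostly lower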
BAP1 block – inhibitors of BAP1 deubiquitinase, primary screen, biochemical, Ub-AMC fluorescence, kinetic. Ubiquitin carboxyl-terminal hydrolase BAP1 (Homo sapiens), Q92560. calls only at 20 µM. AID 436, 2006. 0.48% of 72,000 active. recombinant BAP1, Ub-AMC hydrolysis fluorescence kinetic; stronger effect = lower value;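 active = activity remaining at or below 50% of control, provided the compound also passes the data quality filters; inactive = the rest, including low values that fail the filters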;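 also: 100% = DMSO wells rate and 0% = substrate alone blank rate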
Target sequence (Q92560 whole entry, looked up): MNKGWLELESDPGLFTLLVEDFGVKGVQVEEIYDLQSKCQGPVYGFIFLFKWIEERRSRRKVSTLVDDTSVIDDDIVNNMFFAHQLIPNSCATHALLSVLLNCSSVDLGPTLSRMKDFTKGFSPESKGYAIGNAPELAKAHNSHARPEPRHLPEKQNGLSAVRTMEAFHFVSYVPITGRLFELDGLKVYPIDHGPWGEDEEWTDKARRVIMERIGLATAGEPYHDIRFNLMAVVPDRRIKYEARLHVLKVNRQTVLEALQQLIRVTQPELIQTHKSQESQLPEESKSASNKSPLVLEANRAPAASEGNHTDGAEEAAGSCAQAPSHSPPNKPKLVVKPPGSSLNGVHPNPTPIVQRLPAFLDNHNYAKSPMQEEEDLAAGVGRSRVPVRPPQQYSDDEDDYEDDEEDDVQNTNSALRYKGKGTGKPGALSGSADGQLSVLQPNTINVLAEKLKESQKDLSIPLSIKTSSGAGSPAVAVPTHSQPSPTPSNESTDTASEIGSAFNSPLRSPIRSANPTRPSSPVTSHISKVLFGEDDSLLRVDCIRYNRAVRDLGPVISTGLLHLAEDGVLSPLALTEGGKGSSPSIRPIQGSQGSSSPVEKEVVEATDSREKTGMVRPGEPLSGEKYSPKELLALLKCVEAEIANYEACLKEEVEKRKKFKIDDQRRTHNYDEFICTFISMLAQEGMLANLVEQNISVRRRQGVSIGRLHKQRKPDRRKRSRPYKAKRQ
M1 antag conf – rat M1 muscarinic receptor antagonists, confirmation, CHO cells, Fluo-4 calcium, duplicate. shares compounds with M1 antagonist. ACh EC80 antagonism; stronger effect = lower value. calcium response (max-min fluorescence) at 10 µM. 43% of 1,700 active. AID 677, 2007;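 active = calcium response below the same-plate mean of wells given acetylcholine alone at its 80%-effect dose, minus 3 SD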;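 also: raw fluorescence intensity difference in arbitrary instrument units and not normalized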
mGluR4 antag – human mGluR4 response to M1 antagonist hits, M1 allosteric modulator project, cell-based, antagonist mode, secondary assay 1; shares compounds with M1 antagonist; CHO-mGluR4 calcium flux, Fluo-4 fluorescence, glutamate EC80; stronger effect = lower value; fluorescence response (max-min) at 10 µM; 0.9% of 1,700 active; AID 678, 2007;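 active = fluorescence response below the plate's average for near-maximal glutamate wells, less 3 SD of those wells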;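 also: raw unnormalized fluorescence span taken in the window right after glutamate addition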
The depositor's hits bear a star.

Results for CCOc1ccc(Nc2nc(Cc3nnc(SCC(N)=O)o3)cs2)cc1 ?
E coli WT exp: 1; M1 ag: -0.9; Hsp90 inh: -3; Ecoli tolC: -15; M1 antagonist: -1.7*; BAP1 block: inactive; M1 antag conf: 661; mGluR4 antag: 262

What do the screens show for `COc1ccc(OC)c(NC(=O)c2ccc(-c3cccc(Cl)c3C)o2)c1`?
BAP1 block: inactive

Results for CCC(=O)Nc1cccc(NC(=O)c2ccc3c(c2)OCCO3)c1 ?
E coli WT exp: 10; M1 ag: 0.23; Hsp90 inh: -3; Ecoli tolC: 11; M1 antagonist: -2.6*; BAP1 block: inactive; M1 antag conf: 605; mGluR4 antag: 216

How did CC(O)CNC(=O)C1CCN(Cc2ccc(OCc3ccccc3)cc2)CC1 (stereo not given) do in these assays?
E coli WT exp: 5; M1 ag: -0.39; Hsp90 inh: -4; Ecoli tolC: -11; M1 antagonist: -4.8*; BAP1 block: inactive; M1 antag conf: 572; mGluR4 antag: 232

How did CCCC1(CCC)NC(=O)NC1=O do in these assays?
E coli WT exp: -10; M1 ag: 0.05; Hsp90 inh: -4; Ecoli tolC: -16; M1 antagonist: -2.9*; BAP1 block: inactive; M1 antag conf: 587; mGluR4 antag: 249

What do the screens show for `O=C1OC(c2ccc([N+](=O)[O-])cc2)Sc2ccccc21` (stereo not given)?
BAP1 block: inactive

How did Cc1ccc(S(=O)(=O)Nc2nsc(N)n2)cc1 do in these assays?
E coli WT exp: 15; M1 ag: -0.018; Hsp90 inh: -5; Ecoli tolC: -6; M1 antagonist: -2.9*; BAP1 block: inactive; M1 antag conf: 641; mGluR4 antag: 213

What do the screens show for `CC1=CC(C)(C)N=C(Nc2ccc(C)cc2)S1`?
E coli WT exp: 13; M1 ag: -0.13; Hsp90 inh: -4; Ecoli tolC: 2; M1 antagonist: -5*; BAP1 block: inactive; M1 antag conf: 275*; mGluR4 antag: 218

What do the screens show for `O=C(Nc1ccccc1-c1ccccc1)NC1CCN(CC(=O)N2CCOCC2)CC1`?
E coli WT exp: 0; M1 ag: 0.81; Hsp90 inh: 1; Ecoli tolC: -9; M1 antagonist: -6*; BAP1 block: inactive; M1 antag conf: 323*; mGluR4 antag: 242

Results for Cc1cccc(NC(=O)c2c(NC(=O)c3cccnc3)sc3c2CCC3)c1 ?
BAP1 block: inactive

How did CCOC(=O)N1CCC(N2Cc3cccc(C(=O)NCc4ccc(C)cc4)c3C2=O)CC1 do in these assays?
E coli WT exp: 1; M1 ag: 0.47; Hsp90 inh: -2; Ecoli tolC: -7; M1 antagonist: 0.36; BAP1 block: inactive

Results for Cc1ccnc(NC(=O)CCCCC(=O)O)c1 ?
BAP1 block: inactive

How did Nc1ncc(Br)cc1S(=O)(=O)NCCC(=O)N1CCN(c2ncccn2)CC1 do in these assays?
E coli WT exp: 4; M1 ag: -0.64; Hsp90 inh: -5; Ecoli tolC: -6; M1 antagonist: -2.9*; BAP1 block: inactive; M1 antag conf: 550; mGluR4 antag: 256

Results for O=C(c1cc2ccccc2o1)N1CCCCCC1 ?
E coli WT exp: -2; M1 ag: 0.39; Hsp90 inh: -16; Ecoli tolC: 20; M1 antagonist: -0.28; BAP1 block: inactive

What do the screens show for `Cc1ccc(C)n1-c1ccc(-c2nnc3n2CCCCC3)s1`?
E coli WT exp: 1; M1 ag: -0.77; Hsp90 inh: 0; Ecoli tolC: 9; M1 antagonist: -1.4*; BAP1 block: inactive; M1 antag conf: 594; mGluR4 antag: 236

What do the screens show for `CCOC(=O)N1CCN(C(=O)c2ccc3c(=O)n(CCC4=CCCCC4)c(=O)[nH]c3c2)CC1`?
E coli WT exp: -1; M1 ag: -0.63; Hsp90 inh: -5; Ecoli tolC: 5; M1 antagonist: -6.8*; BAP1 block: inactive; M1 antag conf: 191*; mGluR4 antag: 252

How did CCN1CCN(Cc2ccc(NC(=O)CC3Oc4ccc(C)cc4NC3=O)cc2)CC1 (stereo not given) do in these assays?
E coli WT exp: -1; M1 ag: -0.37; Hsp90 inh: 2; Ecoli tolC: -18; M1 antagonist: -3.9*; BAP1 block: inactive; M1 antag conf: 335*; mGluR4 antag: 221

Results for CCCCC(=O)NC1(C(F)(F)F)C(=O)Nc2c1c(=O)[nH]c(=O)n2Cc1ccco1 (stereo not given) ?
E coli WT exp: -3; M1 ag: -0.54; Hsp90 inh: -4; Ecoli tolC: -3; M1 antagonist: -4.7*; BAP1 block: inactive; M1 antag conf: 706; mGluR4 antag: 230

How did COC(=O)Nc1nc2c(s1)CCCC2 do in these assays?
E coli WT exp: -1; M1 ag: 0.15; Ecoli tolC: 0; M1 antagonist: -3.1*; M1 antag conf: 581; mGluR4 antag: 241

How did O=c1c2c3c(sc2nc2n1CCCCC2)CCCCC3 do in these assays?
E coli WT exp: -1; M1 ag: -1.2; Hsp90 inh: -3; Ecoli tolC: 30; M1 antagonist: -3.1*; BAP1 block: inactive; M1 antag conf: 273*; mGluR4 antag: 220

What do the screens show for `COc1ccc(C(=O)C[n+]2ccc(C(=O)NCCO)cc2)cc1`?
BAP1 block: inactive

Results for CCOC(=O)C1CCN(C(=O)c2cc3cc4cc(OC)ccc4nc3o2)CC1 ?
E coli WT exp: 10; M1 ag: 5.1; Hsp90 inh: -1; Ecoli tolC: -1; M1 antagonist: -3.2*; BAP1 block: inactive; M1 antag conf: 432*; mGluR4 antag: 196
